These results are taken from paper PMC11626521 (RSC Advances, 2024).

Common to all, as to assay: anti-proliferation assay
One test deals with HGC-27. The format is cell-based, human. The method, boiled down:
(§1)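 Seeding was 4000 cells per well, with overnight adherence. Media: HGC-27 and GES-1 in RPMI 1640; HT-29 and HCT-116 in McCoy's 5A; HeLa in DMEM; all with 10% FBS and 1% penicillin–streptomycin, 37 °C, 5% CO2. Test compounds ran 0–500 μM in 3-fold dilutions for 72 h. Read-out was CCK8 (0.5 mM WST-8, 10 μM PMS) for 0.5–2 h, absorbance 450 nm, IC50 from viability. SI = IC50(GES-1)/IC50(HGC-27).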

Another test deals with HT-29. The format is cell-based, human. As to conditions: read-out: IC50 HT-29; 72 h treatment, CCK8. The method, boiled down:
as §1

Another test concerns HeLa. The format is cell-based, human. Particulars: read-out: IC50 HeLa; 72 h treatment, CCK8. In short, it runs like this:
as §1

In a further test the test system is HCT-116. The format is cell-based, human. As to conditions: read-out: IC50 HCT-116; 72 h treatment, CCK8. In short, it runs like this:
as §1

Another test deals with GES-1. In kind it is cell-based. Particulars: read-out: IC50 GES-1; normal human gastric mucosa cell line, 72 h treatment, CCK8. In short, it runs like this:
as §1

As to `O=c1[nH]cc(F)c(=O)[nH]1` [5-FU], the “SI (GES-1/HGC-27)” value in the test on HGC-27 (SI = IC50 (GES-1)/IC50 (HGC-27)) was determined as 0.85. In addition, the IC50 (as a rule, the point on the concentration scale where inhibition reaches its midpoint) is 4.75 ± 0.18 µM in the test with HGC-27 (read-out: IC50 HGC-27, 72 h treatment, CCK8); 4.6 ± 0.55 µM in the test on HT-29; 3.43 ± 0.33 µM in the test with HeLa; 3.32 ± 0.3 µM in the test on HCT-116; 4.03 ± 0.19 µM in the test with GES-1.
